High-throughput results: PubChem, several laboratories
Compounds with a hit are over-represented: about 2.1% of the library has one in this group of screens.
Pf gametocyte: kills late stage P. falciparum gametocytes. P. falciparum stage V gametocytes, ATP luminescence, 24 h. inhibition, % at 10.9 µM. 0.065% of 150,000 active. AID 743093;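 active = inhibition above the mean plus 3 SD of compounds within the control limits, set per campaign, cut at about 38% in these data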;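 note: 0% = DMSO wells and 100% = medium only without gametocytes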
Wee1 degr inh: human Wee1 degradation inhibition, primary screen; reporter increase, % at 5 µM; HeLa Luc-Wee1K328M stability, luciferase luminescence; 100% = proteasome inhibitor MG132 effect; 1.2% of 220,000 active; P30291;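 active = activation above the mean of all tested compounds plus 3 SD, set per screening run, cut at about 8.8% in these data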;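 note: cells exposed to compound for 20 h before luminescence read; 0% = DMSO alone and 100% = MG132 at 30 µM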
Target sequence (P30291 whole entry K328M): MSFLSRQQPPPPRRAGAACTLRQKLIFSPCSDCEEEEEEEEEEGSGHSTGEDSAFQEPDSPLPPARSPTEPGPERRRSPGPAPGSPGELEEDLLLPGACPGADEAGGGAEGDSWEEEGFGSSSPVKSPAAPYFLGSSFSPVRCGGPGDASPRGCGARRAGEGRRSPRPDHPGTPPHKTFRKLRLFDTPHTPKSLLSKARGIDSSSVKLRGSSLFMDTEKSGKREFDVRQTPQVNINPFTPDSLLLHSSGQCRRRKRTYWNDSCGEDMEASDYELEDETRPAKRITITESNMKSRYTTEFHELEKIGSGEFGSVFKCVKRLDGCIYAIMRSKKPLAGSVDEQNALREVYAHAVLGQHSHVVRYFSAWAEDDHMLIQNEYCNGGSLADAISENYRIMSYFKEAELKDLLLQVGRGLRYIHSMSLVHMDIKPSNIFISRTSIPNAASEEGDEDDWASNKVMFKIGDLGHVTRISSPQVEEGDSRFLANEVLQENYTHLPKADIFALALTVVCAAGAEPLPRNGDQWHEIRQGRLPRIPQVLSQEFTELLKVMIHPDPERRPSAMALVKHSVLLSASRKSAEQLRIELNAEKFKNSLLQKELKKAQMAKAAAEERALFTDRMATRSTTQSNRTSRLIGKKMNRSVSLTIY
zVAD death inh: blocks zVAD induced death of L929 cells. L929 zVAD necroptosis rescue, ATP luminescence, 24 h; with zVAD 60 µM. viability rescue, % at 10 µM. 0.38% of 220,000 active. AID 1377;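 active = activation, scaled between plate controls, above about 75%, limit read from the data; inactive = activation under that limit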;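 note: 0% = zVAD with DMSO and 100% = DMSO alone without zVAD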
RBBP9 inh: inhibitors of human serine hydrolase RBBP9 | 0.2% of 220,000 active | recombinant RBBP9, FP-Rh probe fluorescence polarization | AID 1515 | inhibition, % at 7.94 µM | O75884;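 active = inhibition above the campaign mean of all tested compounds plus 3 SD, cut at about 14% in these data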;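 note: plate controls were DMSO wells with RBBP9 for no effect and wells lacking RBBP9 protein for full effect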
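Controls: DMSO-treated enzyme wells and wells lacking RBBP9 | Material: RBBP9 protein | Technique: Fluorescence polarization | Replication: Single well per compound, no replicates | Buffer or medium: Tris-NaCl-Pluronic buffer, pH 8.0 | Timing: 30 min compound preincubation, 45 min probe labeling, 25 °C | Read-out basis: Percent inhibition from mP, scaled between DMSO and no-protein wells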
TNF necrop inh: blocks TNF-alpha induced death of Jurkat FADD-/- cells; Jurkat FADD-/- TNF necroptosis rescue, ATP luminescence, 24 h; 0 = TNF only, 100 = no-TNF cells; AID 463075; 0.068% of 220,000 active; activation (protection from cell death), % at 10 µM;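 active = activation, meaning protection from cell death, of at least 50% relative to plate controls; inactive = activation below 50%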;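 note: necroptosis triggered by 40 ng/mL TNF-alpha added together with compound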
m-calpain inh: blocks pig calpain II enzyme activity. 0.37% of 220,000 active. inhibition, % at 16 µM. purified calpain II, fluorogenic peptide substrate, 30 min. AID 1236;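 active = inhibition above about 50%, limit read from the data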
Wee1 degr conf: human Wee1 degradation inhibition, confirmation; activation, % at 5 µM; AID 1410; 4% of 1,100 active; shares compounds with Wee1 degr inh; HeLa Luc-Wee1K328M degradation, luminescence; vehicle 0%, proteasome-blocked wells 100%; in the data active = activation above about 8.9%
Numbers without * were called inactive; / = not tested or not shown.

SMILES | Pf gametocyte | Wee1 degr inh | zVAD death inh | RBBP9 inh | TNF necrop inh | m-calpain inh | Wee1 degr conf
Cc1ccc(N(Cc2cc3ccccc3[nH]c2=O)S(=O)(=O)c2ccccc2)cc1 | / | -2 | 0 | -1 | 1 | 14 | /
O=C(NCCCn1ccnc1)c1ccc(Br)o1 | -4 | 3 | 0 | -3 | 0 | -8 | /
Cc1[nH]c2ccccc2c1/C=N/NC(=O)c1cc(C(C)C)[nH]n1 | 15 | 0 | 1 | 6 | 0 | -9 | /
COc1ccc(OCC(=O)Nc2ccc(N3CCN(C(=O)c4ccccc4C)CC3)cc2)cc1 | -1 | -4 | 2 | -3 | 0 | 18 | /
Cc1cc(NC(=O)c2ccc(S(=O)(=O)N(C)CC3CCCO3)cc2)no1 (stereo not drawn) | 6 | 0 | 3 | 5 | 0 | -59 | /
CN(C)C(/C=C/Nc1cccc(Br)c1)=C(C#N)C#N | 9 | 8 | 0 | -4 | -1 | 12 | /
COc1ccc(Br)c(C(=O)N2CCN(S(=O)(=O)/C=C/c3ccccc3)CC2)c1 | -9 | 0 | 1 | -8 | 2 | 19 | /
O=C(Nc1ccc(F)cc1)C(Cc1ccccc1)n1cccc1 (stereo not drawn) | -4 | 12* | 0 | -6 | 1 | 5 | 0
CN(Cc1nccn1C)C(=O)CC1C(=O)NCCN1Cc1cccc(Oc2ccccc2)c1 (stereo not drawn) | / | 12* | 0 | -4 | 0 | -7 | 1
C/C(=N\NC(=O)c1ccccc1)c1ccc(N2CCCCC2)cc1 | 16 | 5 | 4 | -9 | 2 | -42 | /
COc1ccc(NC(=O)CNS(=O)(=O)c2ccc(Cl)cc2)cc1OC | -10 | 15* | 1 | 13 | 8 | -8 | 3
CC(=O)Nc1ccccc1C(=O)C(=O)Nc1ccc(C(=O)NCC2CCCO2)cc1 (stereo not drawn) | -7 | -3 | 0 | -13 | 0 | 11 | /
CC(=O)Nc1ccc(OCCC[n+]2ccccc2)cc1 | 7 | -3 | 10 | -6 | 1 | -25 | /
CCN=C(NCC)SC1CC(=O)N(c2ccccc2)C1=O (stereo not drawn) | 14 | -1 | 0 | -11 | 0 | 21 | /
COc1ccc(-c2n[nH]c(=S)n2/N=C/C=C/c2ccccc2OC)cc1 | / | 11* | 2 | -5 | 1 | -18 | 7
COC(=O)c1ccccc1NC(=O)Cn1c(CCC(=O)O)ccc1-c1cccs1 | / | 17* | 0 | -3 | -1 | -13 | 7
CCOC(=O)C(=Cc1c[nH]c2ccc(S(=O)(=O)N(C)C)cc12)C(=O)OCC | 12 | 12* | 2 | -7 | -2 | 1 | 1
O=C(CCCCCn1c(=O)[nH]c2ccsc2c1=O)N1CCCCC1 | / | -2 | 0 | 6 | -1 | 1 | /
COc1cc(O)c(C(C)=O)cc1OC | / | 11* | 0 | -2 | -2 | -7 | 1
CC(O)C(NS(=O)(=O)c1ccc(Cl)cc1)C(=O)OCC(=O)Nc1cccnc1Cl (stereo not drawn) | 12 | 20* | 2 | 11 | 2 | 5 | -1
Cc1ccc(CSCC(=O)N2CCOCC2)cc1 | 12 | 13* | 0 | -8 | 1 | -18 | 0
CC(NC(=O)COC(=O)C1CSC2(C)CCC(=O)N12)C12CC3CC(CC(C3)C1)C2 (stereo not drawn) | -16 | 12* | 1 | -7 | -1 | 20 | 0
CN1C(=O)[C@H]2[C@@H](/C=C/c3ccccc3)N3C(=O)CN(CC4CC4)C(=O)[C@@]3(C)[C@H]2C1=O | -12 | / | / | / | / | / | /
Cc1cc(N2CCCCC2)nc2ccccc12 | / | 2 | 0 | -8 | 2 | -66 | /
O=C1/C(=C\c2ccc(O)c(O)c2)C(c2ccccc2)=NN1c1ccccc1 | -10 | 11* | -1 | 8 | -9 | -13 | 2
CCN1c2ccccc2-c2nc3ccccc3n2C1c1ccncc1 (stereo not drawn) | / | 16* | 0 | 1 | 0 | -59 | -1
CCOc1ccc(N2C(=O)CC(Sc3nnnn3-c3ccccc3)C2=O)cc1 (stereo not drawn) | 0 | 14* | -1 | -4 | -1 | 16 | -1
CCc1ccc(C(O)(c2ccccc2OC)C(CN2CCOCC2)c2ccccc2)cc1 (stereo not drawn) | / | 1 | 1 | -7 | -1 | 9 | /
Cc1ccc2c(c1)C1NC(=S)NC(C)(O2)C1C(=O)Nc1ccc(Cl)cc1 (stereo not drawn) | -4 | 2 | 2 | -9 | 1 | 4 | /
